# Data published in ChEMBL document CHEMBL1123727, “Synthesis of 6-substituted beta-carbolines that behave as benzodiazepine receptor antagonists or inverse agonists” (J Med Chem, 1987).
# The source made the active and inactive calls. The rule behind the calls is not given here.
# Legend:
# [1] = target: GABA-A receptor; anion channel; test: In vitro displacement of [3H]diazepam from GABA-A benzodiazepine receptor in rat cerebral cortex; type: tissue-based
# Method in brief: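 Cortex from adult male Sprague–Dawley rats homogenized in 50 mM Tris-HCl pH 7.4, homogenization–centrifugation repeated three times in total. Membranes incubated with graded compound concentrations and [3H]diazepam (final 2 nM) for 90 min at 4 °C. Bound ligand collected by rapid GF/B filtration and counted by liquid scintillation. Nonspecific binding defined with 5 μM flunitrazepam.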
# [2] = tested on: Mus musculus; test: Dose required to antagonize Diazepam (2.5 mg/kg) anticonvulsant effects in mice treated with pentylenetetrazole (80 mg/kg) (inactive); type: functional, organism-based
# [3] = tested on: Mus musculus; test: Dose required to induce convulsions in mice treated with subconvulsant pentylenetetrazole (40 mg/kg); type: functional
# Method in brief: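 Adult male mice (20–25 g) given drug ip (suspended in 10% diluted emulphor–90% saline, HCl salts), then challenged 5 min later with subconvulsant PTZ (40 mg/kg ip). Two independent raters observed clonic-tonic convulsions. ED50 = dose inducing convulsions in 50% of mice. Highest dose tested 40 mg/kg.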
# [4] = In vitro displacement of [3H]-diazepam from GABA-A benzodiazepine receptor in rat cerebral cortex; type: tissue-based
# Method in brief: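 Cortex from adult male Sprague–Dawley rats homogenized in 50 mM Tris-HCl pH 7.4, washed three times and resuspended. Incubated with varying test concentrations and [3H]diazepam (2 nM final) for 90 min at 4 °C. Ended by GF/B filtration, radioactivity counted by scintillation. Nonspecific binding defined with 5 μM flunitrazepam. IC50 reported.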
# [5] = tested on: Mus musculus; test: Dose required to antagonize Diazepam (2.5 mg/kg) anticonvulsant effects in mice treated with pentylenetetrazole (80 mg/kg); type: functional
# Method in brief: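 Adult male mice (20–25 g) given diazepam 2.5 mg/kg ip in 10% diluted emulphor–90% saline. Drug or vehicle given ip 5 min later, then PTZ 80 mg/kg ip (CD100) after another 5 min. Two independent raters scored clonic-tonic convulsions; animals counted protected if seizure-free for 15 min. ED50 = dose antagonizing diazepam's anticonvulsant effect in 50% of mice.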
# [6] = tested on: Mus musculus; test: Dose required to induce convulsions in mice treated with subconvulsant pentylenetetrazole (40 mg/kg) (inactive); type: functional, organism-based
Compound,IC50 [1] [nM],further results
CC(=O)c1cc2c3ccccc3nc-2c[nH]1,58,
OCc1cc2c3ccccc3nc-2c[nH]1,1470,
O=C(OC1CCCC1)c1cc2c3ccccc3nc-2c[nH]1,50,
OCc1cc2c3cc(NCc4ccccc4)ccc3nc-2c[nH]1,76,ED50 [2]: inactive; ED50 [3]: 40 mg/kg
Nc1ccc2[nH]c3cnccc3c2c1,1300,
c1ccc2c(c1)[nH]c1cnccc12 [NORHARMANE],,IC50 [4]: 1620 nM
COC(=O)c1cc2c(cn1)[nH]c1ccc(NCc3ccccc3)cc12,10,ED50 [5]: 15.5 mg/kg; ED50 [6]: inactive
c1ccc(CNc2ccc3[nH]c4cnccc4c3c2)cc1,106,ED50 [5]: 38 mg/kg; ED50 [3]: 28 mg/kg
c1ccc(CNc2ccc3[nH]c4ccccc4c3c2)cc1,> 5000,
